Published values of several laboratories.
Lines come from different studies, so protocols differ.
Target: Misshapen-like kinase 1 (MINK1, Homo sapiens, UniProt Q8N4C8)

SMILES	assay	conditions	endpoint	result
CCN(CC)CCNC(=O)c1c(C)[nH]c(/C=C2\C(=O)Nc3ccc(F)cc32)c1C	enzyme activity, inhibitor	10 µM	inhibition	94%
CC(C)(O)[C@H]1CC[C@H](Nc2ccc3ncc(-c4cccc(C(F)(F)F)c4)n3n2)CC1	enzyme activity, inhibitor	1 µM	remaining activity	97%
Cc1ccc(Nc2nccc(N(C)c3ccc4c(C)n(C)nc4c3)n2)cc1S(N)(=O)=O	enzyme activity, inhibitor	0.3 µM	inhibition	23%
Cc1ccc(C(=O)Nc2ccc(CN3CCN(C)CC3)c(C(F)(F)F)c2)cc1C#Cc1cnc2cccnn12	enzyme activity, inhibitor	23.5 nM	remaining activity	45%
CC(C)(C)c1nc(-c2cccc(NS(=O)(=O)c3c(F)cccc3F)c2F)c(-c2ccnc(N)n2)s1	enzyme activity, inhibitor, radiometric	1 µM	remaining activity	100%
COc1cc(Cl)c(C(=O)N[C@@H](CN[C@H]2CC[C@@H](N)CC2)Cc2ccc(C#N)cc2)cc1-c1ccc(CN[C@H](C)c2ccc(C)cc2)o1	enzyme activity, inhibitor	1 µM	remaining activity	94%
COc1cc2ncnc(Nc3ccc(Oc4ccccc4)c(C)c3C)c2cc1OC	enzyme activity, inhibitor	1 µM	inhibition	-1%
Oc1cccc(-c2nc(N3CCOCC3)c3oc4ncccc4c3n2)c1	enzyme activity, inhibitor	10 µM	remaining activity	116%
COc1cc(Nc2cnc(C#N)c(O[C@H](C)CN(C)C)n2)ncc1-c1cnn(C)c1	enzyme activity, inhibitor, radiometric	10 µM	remaining activity	67%
N#CCCc1ccc2c(c1)-c1[nH]c3ccc([N+](=O)[O-])cc3c1CC(=O)N2	cell-free assay	0.5 µM	remaining signal	29.9%
Cc1sc(C(=O)NC2COC2)cc1-n1cc(NC(=O)Nc2c(F)cccc2Cl)cn1	enzyme activity, inhibitor	10 µM	remaining activity	102%
C[C@@H]1CN(c2cc(-c3n[nH]c4ccc(OC5(C)CC5)cc34)ncn2)C[C@H](C)O1	cell-free assay, competition with immobilised ligand	0.1 µM	remaining binding	84%
CN1CC(Oc2cnc(C#N)cc2-c2ccn3nc(NC(=O)C4CC4)cc3c2)C1	enzyme activity, inhibitor	1 µM	inhibition	13%
CN(C)C1CCN(CC#Cc2nn(C3CCCC3)c3nc(NCc4ccccc4)ncc23)C1 (stereo not shown)	enzyme activity, inhibitor, FRET	1 µM	inhibition	17%
COc1ccc2c(c1)O[C@@H](c1ccc(OC)c(OC)c1)C[C@H]2NC(=O)C1(c2ccc3c(c2)OC(F)(F)O3)CC1	cell-free assay, competition with immobilised ligand	1 µM	remaining binding	77%
Cc1ccc(NC(=O)c2ccc(C)c(C(F)(F)F)c2)cc1C#Cc1nn(C2CCC(O)CC2)c2ncnc(N)c12 (stereo not shown)	cell-free assay	10 µM	remaining signal	25%

SMILES	assay	conditions	endpoint	result
Cn1nc(C(=O)NCc2ccc(C(=O)O)cc2)cc1-c1ccc2[nH]ccc2c1	cell-free assay, competition with immobilised ligand	0.1 µM	remaining binding	95%
COc1cc(-c2cc(-c3ccc(N4CCNCC4)cc3)cnc2N)cc(OC)c1OC	enzyme activity, inhibitor	1 µM	inhibition	89%
CNC(=O)c1cc(Oc2ccc(NC(=O)Nc3ccc(Cl)c(C(F)(F)F)c3)cc2)ccn1	enzyme activity, inhibitor	0.3 µM	inhibition	14%
Cc1nc(C2CCN(C(=O)c3ccc(OC(F)(F)F)cc3N)CC2)c2ncc(N3CCN(C)CC3)cc2n1	cell-free assay, competition with immobilised ligand	1 µM	remaining binding	93%
O=C1Nc2ccc(Cl)cc2C1=Cc1cc(Cl)c(O)c(Cl)c1	cell-free assay	0.5 µM	remaining signal	22.4%
COc1cc(/C=C/C(=O)CC(=O)/C=C/c2ccc(O)c(OC)c2)ccc1O	enzyme activity, inhibitor	1 µM	activity vs control	78%
NS(=O)(=O)c1cc(NC(=O)Cc2ccccc2)ccc1Oc1cccc(Cl)c1	cell-free assay, competition with immobilised ligand	1 µM	remaining binding	90%
COc1ccc(COc2ccc(Cc3cnc(N)nc3N)cc2OC)cc1	cell-free assay	0.5 µM	remaining signal	86.5%
Cc1noc([C@H]2C[C@@H](c3ccc(C(F)(F)F)cc3)CN(C(=O)N3CCS(=O)(=O)C3)C2)n1	cell-free assay, competition with immobilised ligand	1 µM	remaining binding	100%
O=C(Nc1cnn(-c2csc(C(=O)NC3COC3)c2)c1)Nc1ccccc1Cl	enzyme activity, inhibitor	5 µM	remaining activity	79.4%
O=C(NCc1ncc(C(F)(F)F)cc1Cl)c1ccc2c(c1)C1(CCS(=O)(=O)CC1)[C@@H](C1CC1)N2S(=O)(=O)c1ccc(F)cc1	cell-free assay, competition with immobilised ligand	1 µM	remaining binding	85%
FC(F)(F)Oc1cccc(-c2cnc3ccc(-c4ccncc4)nn23)c1	enzyme activity, inhibitor, radiometric	1 µM	activity vs control	58%
CNC(=O)c1ccc(Nc2ncc(C(F)(F)F)c(NCc3nccnc3N(C)S(C)(=O)=O)n2)cc1	cell-free assay, competition with immobilised ligand	0.1 µM	remaining binding	44%
Cc1cc(NC(=O)c2cccc3cc(-c4cccc5[nH]nc(N)c45)ccc23)ccc1F	enzyme activity, inhibitor	0.1 µM	activity vs control	110%
CC/C(=N\NC(=O)NCc1cccc(O)c1)c1ccc(O)c(C)c1O	enzyme activity, inhibitor	0.1 µM	inhibition	-1%
